Consider 33 compounds from ChEMBL document CHEMBL4017491, “Phthalazino[1,2-b]quinazolinones as p53 Activators: Cell Cycle Arrest, Apoptotic Response and Bak-Bcl-xl Complex Reorganization in Bladder Cancer Cells” (J Med Chem, 2017).

pIC50: −log10 of the molar value. Activity calls are given as the source filed them. The calls are words filed in the database; no cut-off is given here. Where only a bound is given, the exact number is not on record here.

The test system of one assay is HeLa. The assay is described as follows: Antiproliferative activity against human HeLa cells by MTT assay. Type of assay: functional, cell-based. An outline of the steps:
(§1)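 Cell lines cultured in RPMI 1640 with 10% FBS. Viability read by MTT (5 mg/mL, 4 h at 37 °C), with formazan dissolved in DMSO and absorbance taken at 490 nm. Viability (%) = A490 treated / A490 control × 100. IC50 taken from dose-response curves, from three independent experiments each run in triplicate.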

The test system of the next assay is NCI-H460. The assay is described as follows: Antiproliferative activity against human NCI-H460 cells by MTT assay. Type of assay: functional, cell-based. An outline of the steps:
as §1

Assay [1] has as its system T-24. Kind of assay: Antiproliferative activity against human T24 cells by MTT assay. Type of assay: functional, cell-based. The method, boiled down:
as §1

Another assay concerns MGC-803. Kind of assay: Antiproliferative activity against human MGC803 cells by MTT assay. Type of assay: functional, cell-based. The method, boiled down: as §1
The subject of assay [2] is HepG2. The assay is described as follows: Antiproliferative activity against human HepG2 cells by MTT assay. Type of assay: functional, cell-based. The method, boiled down: as §1
Assay [3] deals with HepG2. The assay is described as follows: Antitumor activity against human HepG2 cells xenografted in BALB/C nude mouse assessed as tumor growth inhibition at 6 mg/kg, ip administered every 2 days for 16 days relative to control. Type of assay: functional. The settings on record: read-out: TGI. An outline of the steps: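 Male BALB/C nude mice, 6 weeks old, given subcutaneous flank injection of 5 × 10^6 HepG2 cells; tumors of 80−200 mm3 randomized, n = 6/group. Dosing ip every other day, vehicle 5% DMSO in saline (v/v). Tumor length and width measured three times a week, volume V = lw2/2; growth inhibition expressed versus vehicle group. Body weight also recorded.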

The subject of assay [4] is T-24. Kind of assay: Effect on p53 expression in human T24 cells up to 10 uM after 24 hrs by Western blot analysis. Type of assay: functional, cell-based. An outline of the steps: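 T24 cells (3 × 10^5 per well) grown to 85–95% confluence, then exposed 24 h to 0–10 μM. Whole-cell extracts run on SDS-PAGE and blotted to nitrocellulose. Probed with the indicated antibodies and AP-linked anti-rabbit IgG, with ECL detection. Blots stripped and reprobed for β-actin as loading control.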

Assay [5] concerns the target Cellular tumor antigen p53 (Homo sapiens) (UniProt P04637). Kind of assay: Activation of p53 in human T24 cells assessed as p53 phosphorylation after 24 hrs by Western blot analysis. Type of assay: cell-based. An outline of the steps:
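T24 cells, 3 × 10^5 per well, grown to 85−95% confluence, then exposed to 0−10 μM for 24 h. Whole-cell extracts in sample buffer run on SDS-polyacrylamide gels and transferred to nitrocellulose. Blots probed with primary antibodies and AP-linked anti-rabbit IgG, detected by ECL. Blots stripped and reprobed for β-actin as loading control.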

Sequence of Cellular tumor antigen p53 (Homo sapiens) (P04637 whole entry, looked up): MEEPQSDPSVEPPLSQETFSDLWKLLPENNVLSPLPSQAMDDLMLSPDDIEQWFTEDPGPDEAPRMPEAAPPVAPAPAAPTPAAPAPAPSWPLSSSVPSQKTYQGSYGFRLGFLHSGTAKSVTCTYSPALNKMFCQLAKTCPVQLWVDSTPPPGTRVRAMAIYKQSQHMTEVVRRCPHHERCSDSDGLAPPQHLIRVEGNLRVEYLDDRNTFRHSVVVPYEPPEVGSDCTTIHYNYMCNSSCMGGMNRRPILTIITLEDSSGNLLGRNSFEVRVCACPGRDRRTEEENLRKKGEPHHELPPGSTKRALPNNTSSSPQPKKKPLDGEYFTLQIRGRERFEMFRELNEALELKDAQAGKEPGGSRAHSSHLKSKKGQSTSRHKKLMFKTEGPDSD

On to `CCOC(=O)CNc1nn2c(=O)c3cc(Br)ccc3nc2c2ccccc12`, for which the pIC50 in the assay with HeLa, in the assay with NCI-H460, with T-24 [1], in the assay with MGC-803 and in the assay on HepG2 [2] was < 4.00 each time.
With `Cc1ccc2nc3c4ccccc4c(N4CCN(C)CC4)nn3c(=O)c2c1`, the pIC50 in the assay on HeLa was 4.07; in the assay with NCI-H460, 4.15; in the assay on T-24 [1] it was 4.22; in the assay on MGC-803 it was 4.47; in the assay with HepG2 [2], 4.26.
`Cc1ccc2nc3c4ccccc4c(NCCCN4CCOCC4)nn3c(=O)c2c1`: the pIC50 in the assay on HeLa is 4.62; in the assay with NCI-H460, 4.67; in the assay on T-24 [1] it was 5.01; in the assay with MGC-803 it was 4.68; in the assay on HepG2 [2], 4.62.
Take `Cc1ccc2nc3c4ccccc4c(NCCN(C)C)nn3c(=O)c2c1`: the pIC50 with HeLa was 5.47; with NCI-H460, 5.24; in the assay with T-24 [1] it was 5.67; with MGC-803, 5.25; in the assay with HepG2 [2], 5.30.
`O=c1c2cc(Br)ccc2nc2c3ccccc3c(NCCN3CCOCC3)nn12`: the pIC50 is 5.06 in the assay with HeLa; 5.11 in the assay with NCI-H460; 4.97 in the assay with T-24 [1]; 5.00 in the assay on MGC-803; 4.95 with HepG2 [2].
The like results for `O=c1c2cc(F)ccc2nc2c3ccccc3c(N3CCOCC3)nn12` were, in that order, < 4.00, < 4.00, < 4.00, < 4.00 and < 4.00.
For the compound `CN(C)CCCNc1nn2c(=O)c3cc(Cl)ccc3nc2c2ccccc12`, the pIC50 in the assay on HeLa was 4.81; in the assay on NCI-H460, 4.98; in the assay on T-24 [1] it was 5.01; in the assay with MGC-803 it was 4.86; in the assay on HepG2 [2] it was 5.06.
The corresponding values for `CN(C)CCNc1nn2c(=O)c3cc(Cl)ccc3nc2c2ccccc12` are 5.25, 5.29, 5.46, 5.32 and 5.31.
The corresponding values for `O=c1c2cc(Br)ccc2nc2c3ccccc3c(NCCCN3CCOCC3)nn12` are 4.76, 4.82, 5.04, 5.14 and 4.89.
The like results for `CN(C)CCNc1nn2c(=O)c3ccccc3nc2c2ccccc12` were, in that order, 4.89, 4.92, 5.13, 5.06 and 4.99.
Take `CCN(CC)CCNc1nn2c(=O)c3cc(Br)ccc3nc2c2ccccc12`: the pIC50 in the assay with HeLa was 5.06; with NCI-H460, 5.30; in the assay with T-24 [1], 4.97; with MGC-803, 5.14; in the assay on HepG2 [2], 5.52.
The corresponding values for `CC(C)N(CCNc1nn2c(=O)c3cc(Br)ccc3nc2c2ccccc12)C(C)C` are 4.94, 4.87, 4.90, 4.97 and 4.93.
The corresponding values for `Cc1ccc2nc3c4ccccc4c(NCCCN(C)C)nn3c(=O)c2c1` are 4.87, 5.01, 5.14, 5.28 and 5.11.
The corresponding values for `CN1CCN(c2nn3c(=O)c4cc(Cl)ccc4nc3c3ccccc23)CC1` are < 4.00, 4.15, 4.51, 4.18 and 4.24.
Consider `O=c1c2cc(Br)ccc2nc2c3ccccc3c(NCCN3CCCC3)nn12`, for which the negative logarithm of the IC50 (pIC50) in the assay with HeLa is 5.43; in the assay with NCI-H460, 5.16; with T-24 [1] it was 5.19; with MGC-803 it was 5.38; in the assay with HepG2 [2] it was 5.28.
The corresponding values for `CN(C)CCCNc1nn2c(=O)c3cc(F)ccc3nc2c2ccccc12` are 4.66, 4.95, 5.05, 4.49 and 4.97.
The like results for `CN1CCN(c2nn3c(=O)c4cc(F)ccc4nc3c3ccccc23)CC1` were, in that order, 4.35, 4.11, 4.46, 4.58 and 4.28.
The like results for `CN1CCN(c2nn3c(=O)c4ccccc4nc3c3ccccc23)CC1` were, in that order, 4.30, 4.50, 4.47, 4.35 and 4.40.
For the compound `CN1CCN(c2nn3c(=O)c4cc(Br)ccc4nc3c3ccccc23)CC1`, the pIC50 in the assay on HeLa was 4.13; in the assay with NCI-H460 it was 4.36; in the assay with T-24 [1], 4.11; with MGC-803, 4.39; with HepG2 [2] it was 4.39.
`O=c1c2ccccc2nc2c3ccccc3c(N3CCOCC3)nn12`: the pIC50 with HeLa was < 4.00; with NCI-H460 it was < 4.00; in the assay with T-24 [1], < 4.00; with MGC-803, < 4.00; in the assay on HepG2 [2] it was 4.03.
In the case of `O=c1c2cc(Br)ccc2nc2c3ccccc3c(N3CCOCC3)nn12`, the pIC50 in the assay on HeLa, in the assay on NCI-H460, in the assay with T-24 [1], in the assay with MGC-803 and in the assay on HepG2 [2] was < 4.00 in each case.
On to `O=c1c2cc(Cl)ccc2nc2c3ccccc3c(NCCCN3CCOCC3)nn12`, for which the pIC50 was 4.46 in the assay with HeLa; 4.70 in the assay with NCI-H460; 5.05 with T-24 [1]; 4.64 in the assay with MGC-803; 4.74 in the assay with HepG2 [2].
The corresponding values for `CCOC(=O)CCNc1nn2c(=O)c3cc(Br)ccc3nc2c2ccccc12` are < 4.00, < 4.00, < 4.00, < 4.00 and < 4.00.
The corresponding values for `O=c1c2ccccc2nc2c3ccccc3c(NCCCN3CCOCC3)nn12` are 4.27, 4.40, 4.55, 4.84 and 4.52.
The like results for `CCCCNc1nn2c(=O)c3cc(Br)ccc3nc2c2ccccc12` were, in that order, < 4.00, < 4.00, < 4.00, < 4.00 and < 4.00.
As to `CC[C@@]1(O)C(=O)OCc2c1cc1n(c2=O)Cc2cc3cc(O)ccc3nc2-1` [HYDROXYCAMPTOTHECIN], the pIC50 in the assay on HeLa was 4.54; in the assay on NCI-H460 it was 5.31; in the assay on T-24 [1], 5.26; with MGC-803, 4.82; in the assay on HepG2 [2], 5.26. For the same compound, the inhibition in vivo at 6 mg/kg with HepG2 [3] came to 71.6%.
Turning to `O=c1c2cc(F)ccc2nc2c3ccccc3c(NCCCN3CCOCC3)nn12`, the pIC50 is 4.22 in the assay on HeLa; 4.28 in the assay with NCI-H460; 4.72 in the assay with T-24 [1]; 4.10 in the assay with MGC-803; 4.35 with HepG2 [2].
The like results for `O=c1c2cc(Br)ccc2nc2c3ccccc3c(NCCN3CCCCC3)nn12` were, in that order, 5.70, 5.11, 5.42, 5.35 and 5.38.
As for `CN(C)CCCNc1nn2c(=O)c3ccccc3nc2c2ccccc12`, the pIC50 was 4.69 in the assay on HeLa; 4.77 in the assay on NCI-H460; 4.84 in the assay on T-24 [1]; 4.97 with MGC-803; 4.94 in the assay with HepG2 [2]. Further, the result with T-24 [4] was inactive. For the same compound, the Activity entry in assay [5] is “Dose-dependent effect”.
On to `CN(C)CCNc1nn2c(=O)c3cc(F)ccc3nc2c2ccccc12`, for which the negative-log IC50 (pIC50) in the assay with HeLa is 5.10; in the assay on NCI-H460, 5.13; in the assay on T-24 [1], 5.34; in the assay with MGC-803, 5.18; in the assay on HepG2 [2], 5.33.
The corresponding values for `O=c1c2cc(Cl)ccc2nc2c3ccccc3c(N3CCOCC3)nn12` are < 4.00, < 4.00, < 4.00, < 4.00 and < 4.00.
The like results for `CN(C)CCCNc1nn2c(=O)c3cc(Br)ccc3nc2c2ccccc12` were, in that order, 5.15, 5.26, 5.49, 5.47 and 5.66.
The like results for `Cc1ccc2nc3c4ccccc4c(N4CCOCC4)nn3c(=O)c2c1` were, in that order, < 4.00, < 4.00, < 4.00, < 4.00 and < 4.00.
